Results published in ChEMBL document CHEMBL4627381, “Licochalcone A Selectively Resensitizes ABCG2-Overexpressing Multidrug-Resistant Cancer Cells to Chemotherapeutic Drugs” (J Nat Prod, 2020).

Assays:
S1 [1] = experiment: Induction of apoptosis in human S1 cells assessed as early apoptotic cells at 10 uM incubated for 48 hrs in presence of topotecan by annexin V/propidium iodide staining based flow cytometry (reference value: 2%); type: functional
Method in brief: (§1)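 S1 cells were exposed for 48 h to DMSO, 10 μM compound, 5 μM topotecan, or 5 μM topotecan plus 10 μM compound. They were then stained with 1.25 μg/mL annexin V–FITC and 0.1 mg/mL PI for 15 min at room temperature. 10000 cells per sample were analysed by flow cytometry; three independent experiments.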

S1-M1-80 [2] = experiment: Potentiation of topotecan-induced apoptosis in human S1-M1-80 cells harboring ABCG2 (unknown origin) assessed as early apoptotic cells at 10 uM incubated for 48 hrs by annexin V/propidium iodide staining based flow cytometry (reference value: 3%); type: functional
S1 [3] = experiment: Induction of apoptosis in human S1 cells assessed as late apoptotic cells at 10 uM incubated for 48 hrs in presence of topotecan by annexin V/propidium iodide staining based flow cytometry (reference value: 3.6%); type: functional; method in brief: as §1
S1 [4] = experiment: Effect on mitoxantrone-induced cytotoxicity against human S1 cells assessed as fold change in mitoxantrone IC50 at 2 uM after 72 hrs by MTT assay relative to mitoxantrone IC50; type: functional
Method in brief: (§2)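 Parental S1 colon and H460 lung cancer cells were exposed for 72 h to a mitoxantrone or topotecan concentration series, with or without modulator at 0.5–3.0 μM, and read by MTT. Fold-reversal is IC50 without modulator divided by IC50 with modulator, taken from dose-response curves of three independent experiments.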

S1 [5] = experiment: Cytotoxicity against human S1 cells after 72 hrs by MTT assay; type: functional, cell-based; conditions: S1, 72 h
Method in brief: (§3)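 Cells seeded at 5000/well, allowed 24 h, then exposed to a concentration series for 72 h at 37 °C in DMSO vehicle (up to 0.5% v/v). HEK293 lines were read with CCK-8 and cancer lines with MTT. IC50 was taken from fitted dose-response curves over at least three independent experiments. Lines were kept drug-free for 7 days before assay.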

S1 [6] = experiment: Induction of apoptosis in human S1 cells assessed as viable cells at 10 uM incubated for 48 hrs by annexin V/propidium iodide staining based flow cytometry (reference value: 94.1%); type: functional; conditions: S1, 48 h, read-out: Activity
HEK293 [7] = experiment: Cytotoxicity against HEK293 cells after 72 hrs by CCK8 assay; type: cell-based; conditions: Homo sapiens, HEK293, 72 h; method in brief: as §3
[8] = molecular target: T1, Broad substrate specificity ATP-binding cassette transporter ABCG2 (Homo sapiens, UniProt Q9UNQ0); experiment: Modulation of ABCG2 (unknown origin) expressed in H460-MX20 cells assessed as increase in intracellular pheophorbide A accumulation at 20 uM incubated for 1 hr by FACScan flow cytometry; type: cell-based
T1 sequence (Q9UNQ0 whole entry): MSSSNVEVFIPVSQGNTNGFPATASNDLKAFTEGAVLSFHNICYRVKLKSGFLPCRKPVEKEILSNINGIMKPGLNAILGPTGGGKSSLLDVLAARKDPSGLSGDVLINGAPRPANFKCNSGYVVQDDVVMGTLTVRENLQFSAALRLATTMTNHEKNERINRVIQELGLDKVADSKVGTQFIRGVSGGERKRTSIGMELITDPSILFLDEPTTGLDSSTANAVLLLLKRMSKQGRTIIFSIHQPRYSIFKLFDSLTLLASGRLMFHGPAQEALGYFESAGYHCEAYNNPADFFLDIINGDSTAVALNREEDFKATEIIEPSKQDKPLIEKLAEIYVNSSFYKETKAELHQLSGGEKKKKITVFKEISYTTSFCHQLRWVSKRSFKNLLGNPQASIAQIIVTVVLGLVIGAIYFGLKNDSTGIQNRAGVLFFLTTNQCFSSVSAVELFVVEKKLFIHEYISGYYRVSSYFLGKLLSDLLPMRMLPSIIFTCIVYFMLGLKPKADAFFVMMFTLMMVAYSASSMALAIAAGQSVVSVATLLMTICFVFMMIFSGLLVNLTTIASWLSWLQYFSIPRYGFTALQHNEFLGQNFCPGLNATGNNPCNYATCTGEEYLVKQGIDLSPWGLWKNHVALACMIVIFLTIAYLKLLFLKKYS
Method in brief: (§4)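 Cells held drug-free 7 days. 3 × 10^5 cells were suspended in IMDM with 5% FCS and loaded with pheophorbide A (ex 395/em 670 nm) for 1 h, with or without LCA (20 μM for single-concentration accumulation) or Ko143 3 μM as reference. Read immediately by flow cytometry. Efflux inhibition was run over a concentration range; mean ± SD of three experiments.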

HEK293 [9] = experiment: Effect on Colchicine-induced cytotoxicity against HEK293 cells assessed as fold change in colchicine IC50 at 3 uM after 72 hrs by CCK8 assay relative to colchicine IC50; type: cell-based; conditions: human, hek293, 72 h
Method in brief: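 Reversal assay in parental pcDNA-HEK293 and transfected HEK293 lines (ABCB1 for colchicine, ABCC1 for etoposide, ABCG2 for mitoxantrone/topotecan). Substrate drug series was given with or without nontoxic modulator (0.5, 1.0, 2.0 or 3.0 μM) for 72 h, with a CCK-8 read-out. Fold-reversal is substrate IC50 without modulator divided by IC50 with modulator. Three independent experiments.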

S1-M1-80 [10] = experiment: Induction of apoptosis in human S1-M1-80 cells harboring ABCG2 (unknown origin) assessed as viable cells at 10 uM incubated for 48 hrs by annexin V/propidium iodide staining based flow cytometry (reference value: 93.9%); type: functional; conditions: S1-M1-80, 48 h, read-out: Activity
[11] = molecular target: T1, Broad substrate specificity ATP-binding cassette transporter ABCG2; experiment: Reversal of human ABCG2-mediated multidrug resistance in HEK293/R482 cells assessed as fold change in mitoxantrone IC50 at 3 uM after 72 hrs by CCK8 assay relative to mitoxantrone IC50; type: cell-based
Method in brief: (§5)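 Cells were seeded at 5000/well for 24 h, then given colchicine, etoposide, mitoxantrone or topotecan ± non-toxic modulator (0.5–3.0 μM) for 72 h, with DMSO up to 0.5%. IC50 came from fitted curves (mean ± SD, three experiments). Fold-reversal = IC50 without modulator ÷ IC50 with modulator.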

S1 [12] = experiment: Effect on mitoxantrone-induced cytotoxicity against human S1 cells assessed as fold change in mitoxantrone IC50 at 1 uM after 72 hrs by MTT assay relative to mitoxantrone IC50; type: functional; method in brief: as §2
[13] = molecular target: T1, Broad substrate specificity ATP-binding cassette transporter ABCG2; experiment: Reversal of ABCG2 (unknown origin)-mediated multidrug resistance in human H460-MX20 cells assessed as fold change in topotecan IC50 at 1 uM after 72 hrs by MTT assay relative to topotecan IC50; type: cell-based
Method in brief: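 Cells held drug-free 7 days, seeded at 5000 per well for 24 h, then exposed 72 h to mitoxantrone or topotecan dilutions with DMSO (≤0.5%), LCA 0.5–3.0 μM, or Ko143 1.0 μM. Viability was read by MTT. IC50 came from fitted dose-response curves of three independent experiments. Fold-reversal = IC50 without modulator divided by IC50 with modulator.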

[14] = molecular target: ATP-dependent translocase ABCB1 (Homo sapiens, UniProt P08183); experiment: Reversal of human ABCB1-mediated multidrug resistance in HEK293/MDR19 cells assessed as fold change in colchicine IC50 at 1 uM after 72 hrs by CCK8 relative to colchicine IC50; type: cell-based; method in brief: as §5
[15] = molecular target: T1, Broad substrate specificity ATP-binding cassette transporter ABCG2; experiment: Modulation of human ABCG2 expressed in HEK293/R482 cells assessed as increase in intracellular pheophorbide A accumulation at 20 uM incubated for 1 hr by FACScan flow cytometry; type: cell-based; method in brief: as §4

Sequence of ATP-dependent translocase ABCB1 (P08183 whole entry): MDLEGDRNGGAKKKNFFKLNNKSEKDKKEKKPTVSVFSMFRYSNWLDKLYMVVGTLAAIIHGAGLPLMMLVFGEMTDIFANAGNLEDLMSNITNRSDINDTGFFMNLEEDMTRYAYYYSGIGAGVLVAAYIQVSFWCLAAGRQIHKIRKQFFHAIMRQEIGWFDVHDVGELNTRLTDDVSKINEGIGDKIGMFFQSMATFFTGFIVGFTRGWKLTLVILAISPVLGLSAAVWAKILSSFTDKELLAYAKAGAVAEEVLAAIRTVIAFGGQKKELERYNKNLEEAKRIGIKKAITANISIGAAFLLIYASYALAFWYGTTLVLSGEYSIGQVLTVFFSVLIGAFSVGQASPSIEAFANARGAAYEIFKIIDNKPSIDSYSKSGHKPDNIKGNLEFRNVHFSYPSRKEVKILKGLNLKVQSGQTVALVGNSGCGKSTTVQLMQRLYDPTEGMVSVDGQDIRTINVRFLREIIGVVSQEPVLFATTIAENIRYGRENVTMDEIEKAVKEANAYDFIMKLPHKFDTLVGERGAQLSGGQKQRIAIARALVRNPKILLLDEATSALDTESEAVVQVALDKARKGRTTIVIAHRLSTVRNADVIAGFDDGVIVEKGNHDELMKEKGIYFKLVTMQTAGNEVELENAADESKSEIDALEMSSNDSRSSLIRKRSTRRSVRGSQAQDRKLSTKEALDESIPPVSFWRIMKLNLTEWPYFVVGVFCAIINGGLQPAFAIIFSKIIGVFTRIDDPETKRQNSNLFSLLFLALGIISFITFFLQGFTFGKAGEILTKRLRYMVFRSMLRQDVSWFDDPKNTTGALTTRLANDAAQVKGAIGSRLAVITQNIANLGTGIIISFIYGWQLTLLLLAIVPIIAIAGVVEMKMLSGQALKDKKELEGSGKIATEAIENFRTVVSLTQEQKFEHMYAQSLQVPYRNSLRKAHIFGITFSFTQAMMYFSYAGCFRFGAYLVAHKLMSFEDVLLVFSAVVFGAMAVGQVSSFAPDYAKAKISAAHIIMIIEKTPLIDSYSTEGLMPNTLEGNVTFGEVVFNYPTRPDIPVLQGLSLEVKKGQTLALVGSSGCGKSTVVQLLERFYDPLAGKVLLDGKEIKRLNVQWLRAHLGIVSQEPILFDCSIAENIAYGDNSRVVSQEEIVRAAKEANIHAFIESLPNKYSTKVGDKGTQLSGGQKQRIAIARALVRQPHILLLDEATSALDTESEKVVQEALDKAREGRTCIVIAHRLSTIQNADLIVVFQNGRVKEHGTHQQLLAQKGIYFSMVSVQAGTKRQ

- Activity [8]: Active
- fold change (FC) [13]: 9.2
- fold change (FC) [14]: 0.8
- Activity [15]: Active
SMILES: C=CC(C)(C)c1cc(/C=C/C(=O)c2ccc(O)cc2)c(OC)cc1O [LICOAGROCHACONE A]
- Activity (S1 [1]): 30.3%
- Activity (S1-M1-80 [2]): 9%
- Activity (S1 [3]): 22.5%
- fold change (FC) (S1 [4]): 1.1
- IC50 (S1 [5]): 10 to 50 µM
- viability at 10 µM (S1 [6]): 95.4%
- IC50 (HEK293 [7]): 10 to 50 µM
- fold change (FC) (HEK293 [9]): 0.9
- viability at 10 µM (S1-M1-80 [10]): 94.4%
- fold change (FC) [11]: 8.1
- fold change (FC) (S1 [12]): 1.1
